Results gathered from unrelated publications.

Compound | host | matrix | route | dose | notes | AUC
OC[C@H]1O[C@@H](c2ccc(Cl)c(Cc3ccc(O[C@H]4CCOC4)cc3)c2)[C@H](O)[C@@H](O)[C@@H]1O | male human | plasma | oral | 25 mg | multiple doses, once daily, steady state, healthy volunteers | 3960 ng·h/mL
COc1cc(C(=O)NC2CCN(C)CC2)c(F)cc1Nc1ncc(C(F)(F)F)c(Oc2cccc3c2C(=O)N(C)C3)n1 | human | plasma | oral | 200 mg | multiple doses, once daily, steady state, patients | 35.4 µM·h
Cn1c(=O)oc2ccc(-c3ccc(C[C@@H](C#N)NC(=O)[C@@H]4CNCCCO4)cc3)cc21 | male human | plasma | oral | 65 mg | single dose, healthy volunteers | 24.7 µM·h
CS(=O)(=O)CCNCc1ccc(-c2ccc3ncnc(Nc4ccc(OCc5cccc(F)c5)c(Cl)c4)c3c2)o1 | human | serum | oral | 1250 mg | single dose | 9070 ng·h/mL
NS(=O)(=O)NCCNc1nonc1C(=NO)Nc1ccc(F)c(Br)c1 | human | plasma | oral | 600 mg | multiple doses, twice daily, steady state, patients | 22.9 µM·h
CCOc1ccc(Cc2cc([C@@H]3O[C@H](CO)[C@@H](O)[C@H](O)[C@H]3O)ccc2Cl)cc1 | human | plasma | oral | 10 mg | multiple doses, steady state | 493 ng·h/mL
Cc1ccc(C(=O)N(CCCN)[C@@H](c2oc3cc(Cl)ccc3c(=O)c2Cc2ccccc2)C(C)C)cc1 | human | plasma | intravenous | 6 mg/m² | single dose, patients, infusion | 8150 ng·h/mL
CC(C)(C)OC[C@@H]1C(=O)NCCN1C(=O)C[C@H](N)Cc1cc(F)c(F)cc1F | male human | plasma | oral | 5 mg | multiple doses, steady state | 91.4 ng·h/mL
C[C@@H](c1ccc2nccn2c1)n1nnc2ncc(-c3cnn(C)c3)nc21 | human | plasma | oral | 200 mg |  | 4010 ng·h/mL
CS(=O)(=O)CCC#N | human | plasma | oral | 300 mg | multiple doses, once daily | 260000 ng·h/mL
